Source: ChEMBL document CHEMBL4411272, “Design, synthesis and biological evaluation of AZD9291 derivatives as selective and potent EGFRL858R/T790M inhibitors” (Eur J Med Chem, 2019)

Columns and labels:
[1] = target: Epidermal growth factor receptor (Homo sapiens, UniProt P00533); test: Inhibition of wild-type EGFR (unknown origin) using substrate-biotin by ELISA-based mobility shift assay
[2] = target: Epidermal growth factor receptor (Homo sapiens, UniProt P00533, L858R/T790M); test: Inhibition of EGFR T790M/L858R double mutant (unknown origin) using substrate-biotin by ELISA-based mobility shift assay
[3] = species: Homo sapiens; test: Selectivity ratio of IC50 for wild-type EGFR (unknown origin) to IC50 for EGFR T790M/L858R double mutant (unknown origin)
[4] = tested on: NCI-H1975; test: Antiproliferative activity against human NCI-H1975 cells after 72 hrs by MTT assay; type: functional, cell-based; details: NCI-H1975, 72 h
How it was run: (§1)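 MTT assay; cells grown as monolayers in DMEM or RPMI1640 with 10% FBS at 37 °C, 5% CO2 for 24 h, then compound added for 72 h. MTT at 5 μg/mL for 4 h at 37 °C, formazan dissolved in DMSO, absorbance read at 492 nm with 630 nm reference. Each compound tested three times per line; IC50 from averaged determinations.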

[5] = tested on: A549; test: Antiproliferative activity against human A549 cells after 72 hrs by MTT assay; type: functional, cell-based; details: A549, 72 h; how it was run: as §1
[6] = tested on: HepG2; test: Antiproliferative activity against human HepG2 cells after 72 hrs by MTT assay; type: functional, cell-based; details: HepG2, 72 h
How it was run: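 MTT assay; cells grown as monolayers in DMEM or RPMI1640 with 10% FBS at 37 °C, 5% CO2 for 24 h, then compound added for 72 h. Each compound tested three times per line; IC50 from averaged determinations.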

Chain of Epidermal growth factor receptor (Homo sapiens, UniProt P00533, L858R/T790M) (P00533 25-1210 T790M/L858R limits assumed): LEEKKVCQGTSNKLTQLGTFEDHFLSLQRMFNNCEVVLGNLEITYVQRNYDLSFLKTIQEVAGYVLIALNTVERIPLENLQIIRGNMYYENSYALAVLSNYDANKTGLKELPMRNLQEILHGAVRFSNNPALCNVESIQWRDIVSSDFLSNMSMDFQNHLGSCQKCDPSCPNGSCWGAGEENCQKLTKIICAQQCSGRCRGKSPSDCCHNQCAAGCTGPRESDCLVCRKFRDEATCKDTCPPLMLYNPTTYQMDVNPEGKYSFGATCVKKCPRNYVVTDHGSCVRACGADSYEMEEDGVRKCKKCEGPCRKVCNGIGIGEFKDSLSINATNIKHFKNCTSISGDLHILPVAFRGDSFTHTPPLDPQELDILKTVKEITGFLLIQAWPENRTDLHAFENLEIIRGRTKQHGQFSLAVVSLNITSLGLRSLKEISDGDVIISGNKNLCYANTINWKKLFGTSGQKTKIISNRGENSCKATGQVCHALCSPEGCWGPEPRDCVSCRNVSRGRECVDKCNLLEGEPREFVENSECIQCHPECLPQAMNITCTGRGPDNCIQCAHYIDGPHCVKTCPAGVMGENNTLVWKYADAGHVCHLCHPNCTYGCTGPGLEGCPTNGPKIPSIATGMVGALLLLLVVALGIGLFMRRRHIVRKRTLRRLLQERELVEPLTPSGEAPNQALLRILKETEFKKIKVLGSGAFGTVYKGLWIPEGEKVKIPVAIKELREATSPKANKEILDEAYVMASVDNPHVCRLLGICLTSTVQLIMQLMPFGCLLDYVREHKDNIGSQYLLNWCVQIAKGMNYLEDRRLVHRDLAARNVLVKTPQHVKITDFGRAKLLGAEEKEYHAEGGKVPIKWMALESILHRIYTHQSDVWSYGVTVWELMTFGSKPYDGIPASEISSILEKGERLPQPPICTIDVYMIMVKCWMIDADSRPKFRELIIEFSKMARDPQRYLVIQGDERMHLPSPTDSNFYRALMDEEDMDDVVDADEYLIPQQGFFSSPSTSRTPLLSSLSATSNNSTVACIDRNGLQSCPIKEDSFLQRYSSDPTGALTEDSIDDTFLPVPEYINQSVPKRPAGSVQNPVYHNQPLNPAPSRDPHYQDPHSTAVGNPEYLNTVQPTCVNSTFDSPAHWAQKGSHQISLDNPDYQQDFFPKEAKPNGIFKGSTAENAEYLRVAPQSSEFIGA
Chain of Epidermal growth factor receptor (Homo sapiens, UniProt P00533) (P00533 whole entry): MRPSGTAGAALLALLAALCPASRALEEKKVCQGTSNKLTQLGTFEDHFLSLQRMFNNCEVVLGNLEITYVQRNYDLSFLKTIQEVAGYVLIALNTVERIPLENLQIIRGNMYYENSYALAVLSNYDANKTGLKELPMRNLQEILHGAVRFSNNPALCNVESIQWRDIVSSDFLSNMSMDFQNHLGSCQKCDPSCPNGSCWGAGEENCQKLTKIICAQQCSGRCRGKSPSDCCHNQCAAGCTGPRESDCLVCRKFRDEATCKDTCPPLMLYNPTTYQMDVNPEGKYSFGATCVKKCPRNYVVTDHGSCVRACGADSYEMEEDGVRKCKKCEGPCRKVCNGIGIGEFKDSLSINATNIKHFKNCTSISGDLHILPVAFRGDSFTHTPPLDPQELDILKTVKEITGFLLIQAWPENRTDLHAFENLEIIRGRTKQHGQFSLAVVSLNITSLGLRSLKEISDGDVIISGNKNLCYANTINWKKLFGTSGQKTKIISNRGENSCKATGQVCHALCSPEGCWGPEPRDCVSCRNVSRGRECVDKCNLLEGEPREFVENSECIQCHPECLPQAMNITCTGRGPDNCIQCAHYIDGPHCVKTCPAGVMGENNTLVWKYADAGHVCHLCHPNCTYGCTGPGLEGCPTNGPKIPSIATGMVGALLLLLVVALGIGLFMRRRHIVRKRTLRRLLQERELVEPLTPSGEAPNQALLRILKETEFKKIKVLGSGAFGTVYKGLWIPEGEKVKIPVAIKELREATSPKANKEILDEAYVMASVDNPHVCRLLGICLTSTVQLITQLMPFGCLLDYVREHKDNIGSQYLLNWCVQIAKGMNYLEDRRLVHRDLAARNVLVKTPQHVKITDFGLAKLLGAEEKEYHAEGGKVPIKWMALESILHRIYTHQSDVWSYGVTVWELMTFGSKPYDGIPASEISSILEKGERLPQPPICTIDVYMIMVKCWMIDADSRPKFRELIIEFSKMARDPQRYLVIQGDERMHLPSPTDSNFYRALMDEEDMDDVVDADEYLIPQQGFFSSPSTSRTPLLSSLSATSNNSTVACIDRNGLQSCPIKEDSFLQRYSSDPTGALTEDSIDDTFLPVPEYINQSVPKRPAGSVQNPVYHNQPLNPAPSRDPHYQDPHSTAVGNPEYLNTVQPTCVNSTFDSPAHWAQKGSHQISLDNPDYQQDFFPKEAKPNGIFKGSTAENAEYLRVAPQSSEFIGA

SMILES | IC50 [1] [nM] | IC50 [2] [nM] | Ratio IC50 [3] | IC50 [4] [nM] | IC50 [5] [nM] | IC50 [6] [nM]
C=CC(=O)Nc1cc(Nc2nc(C)cc(-c3cn(C)c4ccccc34)n2)c(OC)cc1N(C)CCN(C)C | 1340 | 93 | 14.5 | 4810 | 2910 | 12600
COc1cc(N(C)CCN(C)C)c(NC(=O)C(Cl)=C(Cl)Cl)cc1Nc1nccc(-c2cn(C)c3ccccc23)n1 | > 2000 | > 2000 |  | > 50000 | > 50000 | > 50000
CCC/C=C\C(=O)Nc1cc(Nc2nccc(-c3cn(C)c4ccc(F)cc34)n2)c(OC)cc1N(C)CCN(C)C | 12 | 7.5 | 1.6 | 2730 | 1030 | 3400
C=CC(=O)Nc1cc(Nc2nccc(-c3cn(C)c4ccccc34)n2)c(OC)cc1N(C)CCN(C)C [OSIMERTINIB] |  |  |  | […] | 615 | 
CC/C=C\C(=O)Nc1cc(Nc2nc(C)cc(-c3cn(C)c4ccccc34)n2)c(OC)cc1N(C)CCN(C)C | 1260 | 18 | 69.7 | 1990 | 1080 | 2050
CCC/C=C\C(=O)Nc1cc(Nc2nccc(-c3cn(C)c4ccccc34)n2)c(OC)cc1N(C)CCN(C)C | 1500 | 203 | 7.4 | 1220 | 808 | 431
CC/C=C\C(=O)Nc1cc(Nc2nccc(-c3cn(C)c4ccc(F)cc34)n2)c(OC)cc1N(C)CCN(C)C | 684 | 388 | 1.8 | 2600 | 3600 | 5280
C=CC(=O)Nc1cc(Nc2ncc(C#N)c(-c3cn(C)c4ccc(F)cc34)n2)c(OC)cc1N(C)CCN(C)C | > 2000 | > 2000 |  | 11400 | 9700 | 17500
COc1cc(N(C)CCN(C)C)c(NC(=O)/C=C\C(C)C)cc1Nc1nc(C)cc(-c2cn(C)c3ccc(F)cc23)n1 | > 2000 | 892 |  | 8520 | 9080 | 14000
C=CC(=O)Nc1cc(Nc2ncc(C#N)c(-c3cn(C)c4ccccc34)n2)c(OC)cc1N(C)CCN(C)C | 311 | 25 | 12.4 | 1190 | 308 | 768
C=C(Cl)C(=O)Nc1cc(Nc2nc(C)cc(-c3cn(C)c4ccccc34)n2)c(OC)cc1N(C)CCN(C)C | 83 | 10 | 8.3 | 2230 | 1730 | 3640
C/C=C\C(=O)Nc1cc(Nc2nccc(-c3cn(C)c4ccccc34)n2)c(OC)cc1N(C)CCN(C)C | 395 | 52 | 7.6 | 4540 | 660 | 6930
COc1cc(N(C)CCN(C)C)c(NC(=O)/C=C\C(C)C)cc1Nc1nccc(-c2cn(C)c3ccc(F)cc23)n1 | 977 | > 2000 |  | 7360 | 6140 | 3920
COc1cc(N(C)CCN(C)C)c(NC(=O)/C=C\C(C)C)cc1Nc1nc(C)cc(-c2cn(C)c3ccccc23)n1 | > 2000 | 38 |  | 1230 | 1070 | 3550
CCC/C=C\C(=O)Nc1cc(Nc2nc(C)cc(-c3cn(C)c4ccc(F)cc34)n2)c(OC)cc1N(C)CCN(C)C | > 2000 | 923 |  | 12200 | 13300 | 12100
COc1cc(N(C)CCN(C)C)c(NC(=O)C=C(C)C)cc1Nc1nccc(-c2cn(C)c3ccccc23)n1 | 1280 | 209 | 6.1 | 5610 | 4100 | 5660
C=C(Cl)C(=O)Nc1cc(Nc2ncc(C#N)c(-c3cn(C)c4ccccc34)n2)c(OC)cc1N(C)CCN(C)C | 137 | 20 | 6.9 | 1620 | 133 | 115
CC/C=C\C(=O)Nc1cc(Nc2nccc(-c3cn(C)c4ccccc34)n2)c(OC)cc1N(C)CCN(C)C | 1280 | 177 | 7.2 | 3860 | 1530 | 6670
CC/C=C\C(=O)Nc1cc(Nc2ncc(C#N)c(-c3cn(C)c4ccc(F)cc34)n2)c(OC)cc1N(C)CCN(C)C | > 2000 | > 2000 |  | 10200 | 4720 | 5880
COc1cc(N(C)CCN(C)C)c(NC(=O)/C=C\C(C)C)cc1Nc1nccc(-c2cn(C)c3ccccc23)n1 | > 2000 | 397 |  | 1820 | 612 | 4390
COc1cc(N(C)CCN(C)C)c(NC(=O)/C=C\C(C)C)cc1Nc1ncc(C#N)c(-c2cn(C)c3ccccc23)n1 | 985 | 219 | 4.5 | 1110 | 1100 | 1810
C=C(Cl)C(=O)Nc1cc(Nc2nccc(-c3cn(C)c4ccccc34)n2)c(OC)cc1N(C)CCN(C)C | 257 | 33 | 7.8 | 1290 | 7520 | 1390
CCC/C=C\C(=O)Nc1cc(Nc2ncc(C#N)c(-c3cn(C)c4ccccc34)n2)c(OC)cc1N(C)CCN(C)C | 377 | 37 | 10.2 | 823 | 166 | 1680
CC/C=C\C(=O)Nc1cc(Nc2ncc(C#N)c(-c3cn(C)c4ccccc34)n2)c(OC)cc1N(C)CCN(C)C | 387 | 16 | 24.2 | 1150 | 162 | 1360
C=CC(=O)Nc1cc(Nc2nccc(-c3cn(C)c4ccc(F)cc34)n2)c(OC)cc1N(C)CCN(C)C | 8.7 | 0.07 | 124 | 254 | 329 | 429
C=CC(=O)Nc1cc(Nc2nc(C)cc(-c3cn(C)c4ccc(F)cc34)n2)c(OC)cc1N(C)CCN(C)C | 1090 | 591 | 1.9 | 3830 | 1490 | 4280
CC/C=C\C(=O)Nc1cc(Nc2nc(C)cc(-c3cn(C)c4ccc(F)cc34)n2)c(OC)cc1N(C)CCN(C)C | > 2000 | 998 |  | 10400 | 9150 | 11000
COc1cc(N(C)CCN(C)C)c(NC(=O)/C=C\C(C)C)cc1Nc1ncc(C#N)c(-c2cn(C)c3ccc(F)cc23)n1 | 415 | 360 | 1.2 | 1130 | 185 | 2840
CCC/C=C\C(=O)Nc1cc(Nc2ncc(C#N)c(-c3cn(C)c4ccc(F)cc34)n2)c(OC)cc1N(C)CCN(C)C | 1060 | 201 | 5.3 | 2420 | 741 | 2010
C=C(F)C(=O)Nc1cc(Nc2nccc(-c3cn(C)c4ccccc34)n2)c(OC)cc1N(C)CCN(C)C | 65 | 6 | 10.8 | 4230 | 2460 | 3790
